Reference: ChEMBL document CHEMBL2401698 (J Med Chem, 2013)
Activity calls are given as the source filed them.

What was measured:
[1] = molecular target: T1, Adenosine receptor A3 (Mus musculus) (UniProt Q61618); assay: Agonist activity at mouse adenosine A3 receptor expressed in HEK293 cell membranes assessed as inhibition of forskolin-stimulated cAMP production preincubated for 30 mins prior to forskolin-treatment measured after 15 mins by ELISA relative to control; assay type: functional, cell-based
T1 sequence (whole entry): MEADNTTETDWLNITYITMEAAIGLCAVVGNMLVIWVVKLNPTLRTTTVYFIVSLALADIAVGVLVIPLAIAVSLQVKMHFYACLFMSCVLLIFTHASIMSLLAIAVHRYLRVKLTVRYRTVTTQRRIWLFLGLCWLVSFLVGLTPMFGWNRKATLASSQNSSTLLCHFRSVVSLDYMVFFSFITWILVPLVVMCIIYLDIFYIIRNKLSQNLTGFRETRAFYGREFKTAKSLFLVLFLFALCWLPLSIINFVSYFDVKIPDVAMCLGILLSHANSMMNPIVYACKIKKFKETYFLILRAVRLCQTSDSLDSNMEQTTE

[2] = molecular target: Adenosine receptor A2a (Mus musculus) (UniProt Q60613); assay: Displacement of [3H]2-[p-(2-carboxyethyl)phenylethylamino]-5'-N-ethylcarboxamidoadenosine from mouse adenosine A2A receptor expressed in HEK293 cell membranes at 10 uM after 60 mins by liquid scintillation counting analysis relative to control
[3] = test system: Mus musculus; assay: Antiallodynic activity in adenosine A3 receptor knockout C57BL/6J mouse chronic constriction injury-induced neuropathic pain model assessed as reversal of mechanoallodynia at 3 micromol/kg, ip measured 1 to 5 hrs post-treatment
[4] = molecular target: T2, Adenosine receptor A1 (Mus musculus) (UniProt Q60612); assay: Agonist activity at mouse adenosine A1 receptor expressed in HEK293 cell membranes assessed as inhibition of forskolin-stimulated cAMP production up to 10 uM […] measured after 15 mins […]; assay type: functional, cell-based
T2 sequence (whole entry): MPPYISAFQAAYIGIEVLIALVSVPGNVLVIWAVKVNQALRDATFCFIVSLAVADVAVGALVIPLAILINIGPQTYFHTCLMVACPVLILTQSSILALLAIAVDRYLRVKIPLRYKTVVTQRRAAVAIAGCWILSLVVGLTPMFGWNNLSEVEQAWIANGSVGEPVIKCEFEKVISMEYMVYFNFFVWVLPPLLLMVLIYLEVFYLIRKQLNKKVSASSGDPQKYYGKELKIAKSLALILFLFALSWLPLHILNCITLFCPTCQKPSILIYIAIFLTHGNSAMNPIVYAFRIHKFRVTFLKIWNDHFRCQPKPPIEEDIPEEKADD
Method in brief: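 2 × 10^5 cells/tube coincubated with forskolin (10 μM) and ligand, up to 10 μM, for 15 min at 37 °C. Stopped with 1 N HCl; cAMP by competitive binding assay. Full agonist 44 as reference; sigmoidal fit; mean ± SEM, n = 4–7.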

[5] = molecular target: T2, Adenosine receptor A1 (Mus musculus); assay: Displacement of [125I]N6-(4-amino-3-iodobenzyl)adenosine-5'-N-methyluronamide from mouse adenosine A1 receptor expressed in HEK293 cell membranes at 10 uM after 60 mins by liquid scintillation counting analysis relative to control
[6] = molecular target: Adenosine receptors; A1 & A3 (Homo sapiens) (UniProt P30542+P0DMS8); assay: Selectivity ratio of Ki for human adenosine A1 receptor to Ki for human adenosine A3 receptor
[7] = test system: Mus musculus; assay: Antiallodynic activity in CD-1 mouse chronic constriction injury-induced neuropathic pain model assessed as reversal of mechanoallodynia at 3 micromol/kg, ip at 1 hr post-treatment; assay type: functional, organism-based
Method in brief: (§1)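 Male CD-1 mice (25–30 g) with chronic constriction injury of left sciatic nerve under isoflurane. At peak mechanoallodynia on day 7, given 3 μmol/kg ip in 5% DMSO/saline, or vehicle; n = 6. Paw withdrawal thresholds (g) measured on ipsilateral and contralateral paws over time. Experimenters blinded.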

[8] = test system: Mus musculus; assay: Antiallodynic activity in CD-1 mouse chronic constriction injury-induced neuropathic pain model assessed as effect on contralateral paw withdrawal threshold at 3 micromol/kg, ip; assay type: functional, organism-based; method in brief: as §1
[9] = molecular target: T3, Adenosine receptor A3 (Mus musculus, UniProt Q61618); assay: Agonist activity at mouse adenosine A3 receptor expressed in HEK293 cell membranes assessed as inhibition of forskolin-stimulated cAMP production preincubated for 30 mins prior to forskolin-treatment measured after 15 mins by ELISA; assay type: functional, cell-based
T3 sequence (Q61618 whole entry): T1 sequence (whole entry)

[10] = molecular target: T4, Adenosine receptor A1 (Homo sapiens) (UniProt P30542); assay: Displacement of [3H]N6-R-phenylisopropyladenosine from human adenosine A1 receptor expressed in CHO cell membranes at 10 uM after 60 mins by liquid scintillation counting analysis relative to control
T4 sequence (whole entry): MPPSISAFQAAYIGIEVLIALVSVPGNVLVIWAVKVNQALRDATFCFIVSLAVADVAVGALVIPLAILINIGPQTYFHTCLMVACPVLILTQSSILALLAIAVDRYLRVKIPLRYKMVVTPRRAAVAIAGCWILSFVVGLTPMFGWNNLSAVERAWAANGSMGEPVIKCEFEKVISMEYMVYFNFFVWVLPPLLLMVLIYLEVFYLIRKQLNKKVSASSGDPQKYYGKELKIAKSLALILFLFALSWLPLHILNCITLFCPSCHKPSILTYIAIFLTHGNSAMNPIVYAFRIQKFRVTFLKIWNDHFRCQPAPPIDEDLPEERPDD

[11] = test system: Mus musculus; assay: Antiallodynic activity in CD-1 mouse chronic constriction injury-induced neuropathic pain model assessed as reversal of mechanoallodynia at 3 micromol/kg, ip measured 1 to 5 hrs post-treatment in presence of MRS1523; assay type: functional, organism-based
[12] = molecular target: Adenosine receptor A2a (Homo sapiens) (UniProt P29274); assay: Displacement of [3H]2-[p-(2-carboxyethyl)phenylethylamino]-5'-N-ethylcarboxamidoadenosine from human adenosine A2A receptor expressed in HEK293 cell membranes at 10 uM after 60 mins by liquid scintillation counting analysis relative to control
[13] = molecular target: T5, Adenosine receptor A3 (Homo sapiens) (UniProt P0DMS8); assay: Activity at human adenosine A3 receptor expressed in CHO cell membranes assessed as inhibition of forskolin-stimulated cAMP production at 10 uM preincubated for 30 mins prior to forskolin-treatment measured after 15 mins by ELISA relative to 5'-N-ethylcarboxamidoadenosine; assay type: functional, cell-based
T5 sequence (whole entry): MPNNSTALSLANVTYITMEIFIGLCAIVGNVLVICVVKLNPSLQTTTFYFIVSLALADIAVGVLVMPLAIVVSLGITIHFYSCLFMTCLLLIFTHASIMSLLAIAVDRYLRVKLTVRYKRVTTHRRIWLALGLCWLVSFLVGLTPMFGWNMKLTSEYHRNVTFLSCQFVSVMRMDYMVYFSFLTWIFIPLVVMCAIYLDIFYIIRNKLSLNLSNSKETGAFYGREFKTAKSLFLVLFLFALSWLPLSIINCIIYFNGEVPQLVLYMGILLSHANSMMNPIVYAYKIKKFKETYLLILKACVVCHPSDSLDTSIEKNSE
Method in brief: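 Whole CHO cells stably expressing hA3AR, plated 24 h, washed with DMEM/50 mM HEPES pH 7.4. […] Forskolin (10 μM) then added for 15 min. Lysed in 0.1 M HCl; cAMP by enzyme immunoassay at 450 nm. Efficacy as % of reference maximum; mean ± SEM, n = 3–5.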

[14] = molecular target: T1, Adenosine receptor A3 (Mus musculus); assay: Activity at mouse adenosine A3 receptor expressed in HEK293 cell membranes assessed as inhibition of forskolin-stimulated cAMP production preincubated for 30 mins prior to forskolin-treatment measured after 15 mins by ELISA relative to 2-chloro-N6-(3-iodobenzyl)adenosine-5'-N-methyluronamide; assay type: functional, cell-based
[15] = species: Mus musculus; assay: Selectivity ratio of Ki for mouse adenosine A2A receptor to Ki for mouse adenosine A3 receptor
[16] = species: Mus musculus; assay: Selectivity ratio of Ki for mouse adenosine A1 receptor to Ki for mouse adenosine A3 receptor
[17] = test system: CHO; assay: Selectivity ratio of Ki for human adenosine A2A receptor expressed in HEK293 cell membranes to Ki for human adenosine A3 receptor expressed in CHO cell membranes; assay type: cell-based
[18] = molecular target: T6, Adenosine receptor A1 (Mus musculus, UniProt Q60612); assay: Agonist activity at mouse adenosine A1 receptor expressed in HEK293 cell membranes assessed as inhibition of forskolin-stimulated cAMP production preincubated for 30 mins prior to forskolin-treatment measured after 15 mins by ELISA; assay type: functional, cell-based
T6 sequence (Q60612 whole entry): T2 sequence (whole entry)

[19] = molecular target: T1, Adenosine receptor A3 (Mus musculus); assay: Displacement of [125I]N6-(4-amino-3-iodobenzyl)adenosine-5'-N-methyluronamide from mouse adenosine A3 receptor expressed in HEK293 cell membranes at 10 uM after 60 mins by liquid scintillation counting analysis relative to control
[20] = molecular target: T6, Adenosine receptor A1; assay: Partial agonist activity at mouse adenosine A1 receptor expressed in HEK293 cell membranes assessed as inhibition of forskolin-stimulated cAMP production preincubated for 30 mins prior to forskolin-treatment measured after 15 mins by ELISA; assay type: functional, cell-based

Sequence of Adenosine receptor A2a (Mus musculus) (Q60613 whole entry): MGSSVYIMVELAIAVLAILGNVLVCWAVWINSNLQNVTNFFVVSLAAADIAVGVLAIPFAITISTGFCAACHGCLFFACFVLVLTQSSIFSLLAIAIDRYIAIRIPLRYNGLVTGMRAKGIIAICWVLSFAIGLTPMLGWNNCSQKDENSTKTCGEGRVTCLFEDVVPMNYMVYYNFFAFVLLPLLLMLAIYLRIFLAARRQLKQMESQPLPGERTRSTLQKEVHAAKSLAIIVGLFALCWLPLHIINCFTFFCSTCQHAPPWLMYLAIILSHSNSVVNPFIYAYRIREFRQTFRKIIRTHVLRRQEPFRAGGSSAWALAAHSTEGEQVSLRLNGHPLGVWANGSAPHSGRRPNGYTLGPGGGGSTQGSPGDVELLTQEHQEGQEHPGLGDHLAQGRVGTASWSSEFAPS
Sequence of Adenosine receptor A2a (Homo sapiens) (P29274 whole entry): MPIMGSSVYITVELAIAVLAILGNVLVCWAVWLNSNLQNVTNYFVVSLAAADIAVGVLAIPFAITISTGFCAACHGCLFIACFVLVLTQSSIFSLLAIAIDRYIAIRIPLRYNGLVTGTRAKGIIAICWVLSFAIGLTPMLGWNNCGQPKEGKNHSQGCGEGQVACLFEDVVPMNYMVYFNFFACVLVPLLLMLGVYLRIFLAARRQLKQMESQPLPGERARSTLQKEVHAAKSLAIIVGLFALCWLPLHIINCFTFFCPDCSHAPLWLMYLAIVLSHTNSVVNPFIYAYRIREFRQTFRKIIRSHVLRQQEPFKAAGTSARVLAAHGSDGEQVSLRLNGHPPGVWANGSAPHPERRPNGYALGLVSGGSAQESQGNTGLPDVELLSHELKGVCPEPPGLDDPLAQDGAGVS

Emax [1]	inhibition [2]	inhibition [5]	inhibition [10]	inhibition [12]	Efficacy [13]	Structure (SMILES)	other results
41%						CNC(=O)[C@H]1O[C@@H](n2cnc3c(NCc4cccc(I)c4)nc(Cl)nc32)[C@H](O)[C@@H]1O	
	0%					O[C@@H]1[C@H](O)[C@@H]2C[C@@H]2[C@H]1n1cnc2c(NCc3cccc(Cl)c3)nc(C#Cc3ccc(-c4ccccc4)cc3)nc21	
50%	1%	15%	16%	7%	98.2%	CNC(=O)[C@@]12C[C@@H]1[C@@H](n1cnc3c(NCc4cccc(Cl)c4)nc(C#Cc4cccc(S(=O)(=O)O)c4)nc31)[C@H](O)[C@@H]2O	Activity [3]: inactive; inhibition [4]: inactive; Ratio Ki [6]: > 10000; Activity [7]: Active; Activity [8]: inactive; EC50 [9]: 2.6 nM; Activity [11]: Active; Efficacy [14]: 89.3%; Ratio Ki [15]: > 1000; Ratio Ki [16]: > 1000; Ratio Ki [17]: > 10000
	1%	18%	10%	15%	7.2%	O=S(=O)(O)c1ccc(CCNc2nc(C#Cc3ccccc3)nc3c2ncn3[C@H]2[C@H](O)[C@H](O)[C@@H]3C[C@@H]32)cc1	
47%	1%	25%	11%	32%	105%	CNC(=O)[C@@]12C[C@@H]1[C@@H](n1cnc3c(NCCc4ccccc4)nc(C#Cc4ccccc4)nc31)[C@H](O)[C@@H]2O	EC50 [9]: 3.33 nM; Efficacy [14]: 115%
	8%					CNc1nc(C#Cc2ccccc2)nc2c1ncn2[C@H]1[C@H](O)[C@H](O)[C@@H]2C[C@@H]21	
						OC[C@H]1O[C@@H](n2cnc3c(NC4CCCC4)nc(Cl)nc32)[C@H](O)[C@@H]1O	EC50 [18]: 17.7 nM
	16%	23%				O[C@@H]1[C@H](O)[C@@H]2C[C@@H]2[C@H]1n1cnc2c(NCC(c3ccccc3)c3ccccc3)nc(C#Cc3ccccc3Cl)nc21	inhibition [19]: 54%
	0%	7%	9%	1%	93.8%	CNC(=O)[C@@]12C[C@@H]1[C@@H](n1cnc3c(NCCc4ccc(S(=O)(=O)O)cc4)nc(C#Cc4ccccc4)nc31)[C@H](O)[C@@H]2O	
	49%	49%				CCNc1nc(C#Cc2ccccc2)nc2c1ncn2[C@H]1[C@H](O)[C@H](O)[C@@H]2C[C@@H]21	
	11%	47%				CCNc1nc(C#Cc2ccccc2Cl)nc2c1ncn2[C@H]1[C@H](O)[C@H](O)[C@@H]2C[C@@H]21	inhibition [19]: 50%
45%	14%			23%	96.8%	CNC(=O)[C@@]12C[C@@H]1[C@@H](n1cnc3c(NCc4cccc(Cl)c4)nc(C#Cc4ccc(S(=O)(=O)O)cc4)nc31)[C@H](O)[C@@H]2O	Activity [3]: Active; Activity [7]: Active; Activity [8]: inactive; EC50 [9]: 13 nM; Efficacy [14]: 95.7%; EC50 [20]: 495 nM
